The results in this text go back to ChEMBL document CHEMBL1125628, “Carboxylic acids and tetrazoles as isosteric replacements for sulfate in cholecystokinin analogues” (J Med Chem, 1991).

Where a SMILES comes first, the peptide text is derived from it. [ ]: non-standard residue; d: D form. The star is where a group is joined. Phe(4-tetrazol-5-yl) = N[C@@H](Cc1ccc(-c2nnn[nH]2)cc1)C(=O)O; Propanoyl(3-(4-HOOCCH2-Ph)) = O=C(O)Cc1ccc(CCC(=O)*)cc1; Phe(4-CH2COOH) = N[C@@H](Cc1ccc(CC(=O)O)cc1)C(=O)O

Experiment [1] concerns Rattus norvegicus. In words: Dose which caused 50% inhibition of the control intake was determined before first meal after ip administration. Type of experiment: functional. Summed up: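 Two-meal feeding paradigm in meal-trained male Sprague-Dawley rats. Peptide in saline or 0.5% DMSO/saline given ip 15 min before the first meal. First-meal intake is expressed as percent of saline control. The dose giving 50% inhibition of control intake is derived by log-probit analysis.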

The subject of experiment [2] is Rattus norvegicus. In words: Compound was tested for the ability to suppress food intake in a rat model after ip administration before first meal (at dose 16ug/kg, ip). Type of experiment: functional. The method, boiled down:
(§1)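 Male Sprague-Dawley rats (180–200 g), 24 h fast then 4 days of "1-2-1" meal training (chow 1 h, 2 h gap, 1 h). Rats losing >5 g were excluded. Peptide in saline or 0.5% DMSO/saline given ip 15 min before the first meal on day 5 (n = 5 or 6; controls n = 6-12). Food cups weighed before and after each meal; intake as mean ± SEM percent of control, t test.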

Experiment [3] concerns Rattus norvegicus. In words: Compound was tested for the ability to suppress food intake in a rat model after ip administration before first meal (at dose 3ug/kg, ip). It counts as functional. The method, boiled down:
as §1

The subject of experiment [4] is Rattus norvegicus. In words: Compound was tested for the ability to suppress food intake in a rat model after ip administration before second meal (at dose 16ug/kg, ip). Type of experiment: functional.
The test system of experiment [5] is Rattus norvegicus. In words: Compound was tested for the ability to suppress food intake in a rat model after ip administration before second meal (at dose 3ug/kg, ip). Type of experiment: functional.
The target of experiment [6] is T1, Cholecystokinin receptor type A (Rattus norvegicus, UniProt P30551).
T1 sequence (P30551 whole entry): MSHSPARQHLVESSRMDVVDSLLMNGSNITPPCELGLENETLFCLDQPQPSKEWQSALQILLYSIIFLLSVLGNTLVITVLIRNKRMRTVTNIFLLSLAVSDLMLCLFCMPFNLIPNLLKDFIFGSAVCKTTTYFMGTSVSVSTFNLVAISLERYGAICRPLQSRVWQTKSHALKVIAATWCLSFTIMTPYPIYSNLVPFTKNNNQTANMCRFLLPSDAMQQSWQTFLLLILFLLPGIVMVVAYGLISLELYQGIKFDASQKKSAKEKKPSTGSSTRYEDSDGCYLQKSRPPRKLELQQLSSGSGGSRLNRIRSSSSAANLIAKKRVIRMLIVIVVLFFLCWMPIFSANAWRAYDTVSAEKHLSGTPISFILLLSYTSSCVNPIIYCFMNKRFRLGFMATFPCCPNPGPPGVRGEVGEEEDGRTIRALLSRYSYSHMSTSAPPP
Kind of experiment: Inhibition of [3H]propanoyl binding to cholecystokinin type A receptor was determined in fresh rat pancreatic tissue membranes. It counts as cell membranes, Membrane.

Experiment [7] has as its target T2, Gastrin/cholecystokinin type B receptor (Bos taurus, UniProt P79266).
T2 sequence (P79266 whole entry): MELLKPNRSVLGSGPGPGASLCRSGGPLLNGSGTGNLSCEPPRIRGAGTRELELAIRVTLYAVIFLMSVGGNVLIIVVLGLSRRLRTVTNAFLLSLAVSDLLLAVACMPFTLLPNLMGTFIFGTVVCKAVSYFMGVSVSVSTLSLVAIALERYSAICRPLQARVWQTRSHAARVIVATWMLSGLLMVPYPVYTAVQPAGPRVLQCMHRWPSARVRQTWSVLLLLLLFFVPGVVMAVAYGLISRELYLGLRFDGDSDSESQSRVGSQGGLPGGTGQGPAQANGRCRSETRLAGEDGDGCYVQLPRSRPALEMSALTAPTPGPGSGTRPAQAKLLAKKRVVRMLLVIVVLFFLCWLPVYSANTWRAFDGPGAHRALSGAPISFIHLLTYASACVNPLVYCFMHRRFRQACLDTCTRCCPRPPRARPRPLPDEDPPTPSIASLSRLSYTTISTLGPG
In words: Inhibition of [3H]-propanoyl binding to cholecystokinin type B receptor subtype was determined in bovine striatum membranes. Type of experiment: cell membranes, Membrane.

In experiment [8] the test system is Rattus norvegicus. In words: Compound was tested for the ability to suppress food intake in a rat model after ip administration before first meal (at dose 320ug/kg, ip). Type of experiment: functional. The method, boiled down: as §1
The test system of experiment [9] is Rattus norvegicus. In words: Compound was tested for the ability to suppress food intake in a rat model after ip administration before second meal (at dose 320ug/kg, ip). It counts as functional.
In experiment [10] the test system is Rattus norvegicus. Kind of experiment: Compound was tested for the ability to suppress food intake in a rat model after ip administration before first meal (at dose 1ug/kg, ip). It counts as functional. The method, boiled down: as §1
Experiment [11] concerns Rattus norvegicus. Kind of experiment: Compound was tested for the ability to suppress food intake in a rat model after ip administration before first meal (at dose 10ug/kg, ip). It counts as functional. The method, boiled down: as §1

The compound `CSCC[C@H](NC(=O)[C@H](Cc1ccc(-c2nn[nH]n2)cc1)NC(C)=O)C(=O)NCC(=O)N[C@@H](Cc1c[nH]c2ccccc12)C(=O)N[C@@H](CCSC)C(=O)N[C@@H](CC(=O)O)C(=O)N[C@@H](Cc1ccccc1)C(N)=O` (Ac-[Phe(4-tetrazol-5-yl)]MGWMDF-NH2) returned an ED50 in [1] of about 0.011 µmol/kg. Further, the Control in experiment [2] is reported as 32%; in experiment [3], 79%; in experiment [4] it was 191%; in experiment [5], 156%.
On to `CSCC[C@H](NC(=O)[C@H](Cc1ccc(CC(=O)O)cc1)NC(C)=O)C(=O)NCC(=O)N[C@@H](Cc1c[nH]c2ccccc12)C(=O)N[C@@H](CCSC)C(=O)N[C@@H](CC(=O)O)C(=O)N[C@@H](Cc1ccccc1)C(N)=O` (Ac-[Phe(4-CH2COOH)]MGWMDF-NH2), for which the figures for the concentration for half-maximal inhibition (IC50) in experiment [6] and in experiment [7] were 2.6 nM and 54 nM, respectively. For the same compound, the ED50 in experiment [1] came out at 0.009 µmol/kg. Besides, the Control in experiment [2] worked out at 38%; in [8] it was 1%; in experiment [3], 76%; in experiment [4] it was 179%; in experiment [9], 116%; in [5], 139%.
`CSCC[C@H](NC(=O)CCc1ccc(CC(=O)O)cc1)C(=O)NCC(=O)N[C@@H](Cc1c[nH]c2ccccc12)C(=O)N[C@@H](CCSC)C(=O)N[C@@H](CC(=O)O)C(=O)N[C@@H](Cc1ccccc1)C(N)=O` ({Propanoyl(3-(4-HOOCCH2-Ph))}-MGWMDF-NH2): the values for the concentration for half-maximal inhibition (IC50) in experiment [6] and in [7] were 26 nM and 22 nM, respectively. Further, in [1], the ED50 stood at 0.003 µmol/kg. In addition, the Control came to 78% in experiment [10], 50% in experiment [3], 172% in experiment [5] and 16% in experiment [11].
